From ChEMBL document CHEMBL2385057 (Bioorg Med Chem Lett, 2013)

Legend:
[1] = AUC in Sprague-Dawley rat at 10 mg/kg, po; type: ADME, organism-based; parameters: dose 10 mg/kg, route oral; conditions: plasma
In short: (§1)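 Male Sprague–Dawley rats, two animals per route. Dosing was either intravenous at 1 mg/kg or oral at 10 mg/kg. Pharmacokinetic parameters were derived from these dosings.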

[2] = Half life in Sprague-Dawley rat at 1 mg/kg, iv; type: ADME, organism-based; parameters: dose 1 mg/kg, route intravenous; conditions: in vivo; in short: as §1
[3] = target: 3',5'-cyclic-AMP phosphodiesterase 4B (Homo sapiens, UniProt Q07343); assay: Inhibition of PDE4B catalytic domain (unknown origin)
Sequence of 3',5'-cyclic-AMP phosphodiesterase 4B (Q07343 whole entry, the tested form may be a part): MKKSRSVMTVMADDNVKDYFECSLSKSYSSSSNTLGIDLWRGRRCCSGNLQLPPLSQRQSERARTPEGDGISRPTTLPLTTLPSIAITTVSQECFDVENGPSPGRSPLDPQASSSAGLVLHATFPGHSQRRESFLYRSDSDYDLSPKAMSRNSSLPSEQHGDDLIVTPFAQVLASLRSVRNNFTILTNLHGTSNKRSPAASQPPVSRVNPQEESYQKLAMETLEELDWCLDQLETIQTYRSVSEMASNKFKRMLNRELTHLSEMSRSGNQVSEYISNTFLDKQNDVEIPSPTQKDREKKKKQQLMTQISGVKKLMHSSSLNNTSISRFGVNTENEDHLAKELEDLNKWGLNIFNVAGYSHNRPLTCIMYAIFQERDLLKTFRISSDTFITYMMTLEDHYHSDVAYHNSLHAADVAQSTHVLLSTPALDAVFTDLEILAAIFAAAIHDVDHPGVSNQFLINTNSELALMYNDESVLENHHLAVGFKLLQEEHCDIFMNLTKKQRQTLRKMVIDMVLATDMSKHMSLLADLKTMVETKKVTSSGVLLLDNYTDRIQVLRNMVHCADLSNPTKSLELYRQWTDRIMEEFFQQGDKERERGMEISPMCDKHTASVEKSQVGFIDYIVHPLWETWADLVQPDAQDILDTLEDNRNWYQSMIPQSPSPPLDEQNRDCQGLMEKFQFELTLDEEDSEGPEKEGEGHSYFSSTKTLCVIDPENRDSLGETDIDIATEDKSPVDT
In short: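 Each IC50 is the mean of at least two independent determinations. Each curve had 10 half-log dilutions, centred near the 50% inhibition level, with each point run in duplicate.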

[4] = Tmax in Sprague-Dawley rat at 10 mg/kg, po; type: ADME, organism-based; parameters: dose 10 mg/kg, route oral; conditions: in vivo; in short: as §1
[5] = target: cGMP-dependent 3',5'-cyclic phosphodiesterase (Homo sapiens, UniProt O00408); assay: Inhibition of PDE2 catalytic domain (unknown origin)
Sequence of cGMP-dependent 3',5'-cyclic phosphodiesterase (O00408 whole entry, the tested form may be a part): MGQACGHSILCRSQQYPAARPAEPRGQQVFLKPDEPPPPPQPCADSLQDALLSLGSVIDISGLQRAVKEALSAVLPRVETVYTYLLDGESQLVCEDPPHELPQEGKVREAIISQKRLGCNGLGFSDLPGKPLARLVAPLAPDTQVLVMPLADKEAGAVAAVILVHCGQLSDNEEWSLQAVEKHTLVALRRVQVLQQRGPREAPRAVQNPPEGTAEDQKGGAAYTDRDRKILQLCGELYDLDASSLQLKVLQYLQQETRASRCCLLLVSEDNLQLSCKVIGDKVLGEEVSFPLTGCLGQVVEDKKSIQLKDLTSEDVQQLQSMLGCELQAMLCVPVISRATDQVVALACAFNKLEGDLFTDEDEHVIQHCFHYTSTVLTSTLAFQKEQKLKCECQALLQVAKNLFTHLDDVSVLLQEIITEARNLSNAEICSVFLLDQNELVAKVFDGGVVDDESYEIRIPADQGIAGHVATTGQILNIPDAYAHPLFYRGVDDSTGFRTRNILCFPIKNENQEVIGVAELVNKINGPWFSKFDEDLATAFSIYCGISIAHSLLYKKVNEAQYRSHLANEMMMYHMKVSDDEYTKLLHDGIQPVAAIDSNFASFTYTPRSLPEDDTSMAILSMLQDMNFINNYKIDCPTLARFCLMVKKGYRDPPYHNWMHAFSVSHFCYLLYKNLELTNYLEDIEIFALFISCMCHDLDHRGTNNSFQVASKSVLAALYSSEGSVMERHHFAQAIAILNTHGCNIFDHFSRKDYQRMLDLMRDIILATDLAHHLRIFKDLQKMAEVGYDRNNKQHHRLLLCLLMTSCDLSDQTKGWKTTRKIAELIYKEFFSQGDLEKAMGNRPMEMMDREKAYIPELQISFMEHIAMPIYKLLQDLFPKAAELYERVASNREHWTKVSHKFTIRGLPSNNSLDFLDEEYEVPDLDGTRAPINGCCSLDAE

[6] = Clearance in Sprague-Dawley rat at 1 mg/kg, iv and 10 mg/kg, po; type: ADME, organism-based; conditions: in vivo; in short: as §1
[7] = Half life in human liver microsomes; type: ADME, Microsome
[8] = Oral bioavailability in Sprague-Dawley rat at 10 mg/kg; type: ADME, organism-based; conditions: in vivo; in short: as §1
[9] = Volume of distribution at steady state in Sprague-Dawley rat at 1 mg/kg, iv and 10 mg/kg, po; type: ADME, organism-based; conditions: in vivo, read-out: Vdss; in short: as §1
Rattus norvegicus [10] = assay: Analgesic activity in medial meniscal transection rat osteoarthritis pain model assessed as inhibition of change in hind paw weight distribution at 10 mg/kg, po administered on day 28 post medial meniscal transection surgery measured after 3 hrs relative to vehicle-treated control; type: functional
Rattus norvegicus [11] = assay: Analgesic activity in medial meniscal transection rat osteoarthritis pain model assessed as inhibition of change in hind paw weight distribution at 10 mg/kg, sc administered on day 28 post medial meniscal transection surgery measured after 3 hrs relative to vehicle-treated control; type: functional; conditions: route subcutaneous
In short: (§2)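 The rats were assessed for hind paw weight distribution. On day 28 after surgery they received a single subcutaneous dose of compound or vehicle and were reassessed 1 and 3 h post dose. N = 6 rats per group, data as mean ± SEM. Significance was tested by one-way ANOVA with Dunnett's test against vehicle at the same time point, P < 0.05.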

[12] = Fraction unbound in plasma of medial meniscal transection rat osteoarthritis pain model at 10 mg/kg, sc administered on day 28 post medial meniscal transection surgery measured at 1 hr to 3 hrs; type: ADME, organism-based; parameters: dose 10 mg/kg, route subcutaneous
[13] = Half life in rat liver microsomes; type: ADME, Microsome
Brain = assay: Total drug level in brain of medial meniscal transection rat osteoarthritis pain model at 10 mg/kg, sc administered on day 28 post medial meniscal transection surgery measured at 1 hr to 3 hrs; type: ADME, organism-based; parameters: dose 10 mg/kg, route subcutaneous; conditions: read-out: Drug uptake, in vivo
Rattus norvegicus [14] = assay: Analgesic activity in medial meniscal transection rat osteoarthritis pain model assessed as inhibition of change in hind paw weight distribution at 10 mg/kg, po administered on day 28 post medial meniscal transection surgery measured after 1 hr relative to vehicle-treated control; type: functional
[15] = Fraction unbound in brain of medial meniscal transection rat osteoarthritis pain model at 10 mg/kg, sc administered on day 28 post medial meniscal transection surgery measured at 1 hr to 3 hrs; type: ADME, organism-based; parameters: dose 10 mg/kg, route subcutaneous
[16] = Plasma concentration in medial meniscal transection rat osteoarthritis pain model at 10 mg/kg, sc administered on day 28 post medial meniscal transection surgery measured at 1 hr; type: ADME, organism-based; parameters: dose 10 mg/kg, route subcutaneous
In short: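 Plasma was sampled 1 h after a single subcutaneous 10 mg/kg dose in the rat osteoarthritis pain model. Free concentration was derived using the rat plasma free fraction.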

Rattus norvegicus [17] = assay: Analgesic activity in medial meniscal transection rat osteoarthritis pain model assessed as inhibition of change in hind paw weight distribution at 10 mg/kg, sc administered on day 28 post medial meniscal transection surgery measured after 1 hr relative to vehicle-treated control; type: functional; conditions: route subcutaneous; in short: as §2

IC50 [3]	IC50 [5]	half-life [7]	SMILES	other results
6740 nM	36 nM	120 min	COc1ccc(C2=Nc3c(C(C)(C)C)nn(CCCO)c3C(=O)NC2)cc1-c1cnn(C)c1	AUC [1]: 1160 ng·h/mL; half-life [2]: 43.8 min; Tmax [4]: 30 min; clearance [6]: 43 mL/min/kg; bioavailability [8]: 31%; Vd [9]: 2 L/kg
100000 nM	505 nM	51 min	COc1ccc(C2=Nc3c(C(C)(C)C)nn(CCCO)c3C(=O)NC2)cc1-c1ccccc1SC	
100000 nM	14 nM	120 min	COc1ccc(-c2cc(C3=Nc4c(C(C)(C)C)nn(CCCO)c4C(=O)NC3)ccc2OC)c(OC)c1	
1920 nM	7 nM	120 min	COc1ncc(-c2cc(C3=Nc4c(C(C)(C)C)nn(CCCO)c4C(=O)NC3)ccc2OC)c(OC)n1	
8160 nM	586 nM	48 min	COc1ccc(C2=Nc3c(C(C)(C)C)nn(CCCO)c3C(=O)NC2)cc1-c1ccccc1F	
410 nM	1.2 nM	33 min	COc1ccc(C2=Nc3c(C(C)(C)C)nn(CCO)c3C(=O)NC2)cc1-c1cnc(N2CCCC2)nc1	
110 nM	6.8 nM	59 min	COc1ccc(C2=Nc3c(C(C)(C)C)nn(CCO)c3C(=O)NC2)cc1-c1cnn(C)c1	
562 nM		34 min	COc1ncc(-c2cc(C3=Nc4c(C(C)(C)C)nn(CCO)c4C(=O)NC3)ccc2OC)cn1	AUC [1]: 4530 ng·h/mL; half-life [2]: 90 min; fraction unbound [12]: 0.032; half-life [13]: > 60 min; Tmax [4]: 180 min; clearance [6]: 27 mL/min/kg; concentration (Brain): 475 nM; inhibition in vivo at 10 mg/kg (Rattus norvegicus [14]): 44%; fraction unbound [15]: 0.009; concentration at 1 h [16]: 2500 nM; bioavailability [8]: 78%; Vd [9]: 3.02 L/kg; inhibition in vivo at 10 mg/kg (Rattus norvegicus [17]): 79%
27000 nM	40 nM	120 min	COc1ccc(C2=Nc3c(C(C)(C)C)nn(CCCO)c3C(=O)NC2)cc1-c1ccc(C(=O)O)cc1	
418 nM	1.8 nM	57 min	COc1ccc(-c2cc(C3=Nc4c(C(C)(C)C)nn(CCO)c4C(=O)NC3)ccc2OC)c(OC)n1	
5660 nM	18 nM	42 min	COc1ccc(C2=Nc3c(C(C)(C)C)nn(CCCO)c3C(=O)NC2)cc1-c1cnc(N(C)C)cc1C	
138 nM	9.3 nM	36 min	COc1ncc(-c2cc(C3=Nc4c(C(C)(C)C)nn(CCO)c4C(=O)NC3)ccc2OC)c(OC)n1	

The next lines start with the compound.

SMILES	IC50 [3]	IC50 [5]	half-life [7]	other results
COc1ccc(C2=Nc3c(C(C)(C)C)nn(CCO)c3C(=O)NC2)cc1-c1cnc(N(C)C)nc1	695 nM	2.5 nM	36 min	
COc1ccccc1-c1cc(C2=Nc3c(C(C)(C)C)nn(CCCO)c3C(=O)NC2)ccc1OC	2070 nM	156 nM	82 min	
CS(=O)(=O)c1ccc(C2=C(c3ccccc3)C(=O)OC2)cc1 [ROFECOXIB]				inhibition in vivo at 10 mg/kg (Rattus norvegicus [10]): 79%; inhibition in vivo at 10 mg/kg (Rattus norvegicus [11]): 100%
CCC(C)(C)c1nn(CCO)c2c1N=C(c1ccc(-n3ccnc3C)cc1)CNC2=O			6.9 min	
COc1ccc(OC)c(-c2cc(C3=Nc4c(C(C)(C)C)nn(CCCO)c4C(=O)NC3)ccc2OC)c1	8110 nM	46 nM	61 min	
COc1ccc(C2=Nc3c(C(C)(C)C)nn(CCO)c3C(=O)NC2)cc1-c1cnc(N2CCCCC2)nc1	353 nM	2.5 nM	18 min	
COc1ccc(-c2cc(C3=Nc4c(C(C)(C)C)nn(CCO)c4C(=O)NC3)ccc2OC)c(OC)c1	741 nM	3.4 nM	43 min	
CCC(CC)c1nn(CCO)c2c1N=C(c1ccc(-n3ccnc3C)cc1)CNC2=O				AUC [1]: 1660 ng·h/mL; half-life [2]: 31.8 min; Tmax [4]: 135 min; clearance [6]: 70 mL/min/kg; bioavailability [8]: 75%; Vd [9]: 1.1 L/kg
COc1ccc(-c2cc(C3=Nc4c(C(C)(C)C)nn(CCCO)c4C(=O)NC3)ccc2OC)cn1	6190 nM	70 nM	120 min	
COc1ccc(C2=Nc3c(C(C)(C)C)nn(CCO)c3C(=O)NC2)cc1-c1cnc(N(C)C)cc1C	534 nM	1.3 nM	74 min	
COc1ccc(C2=Nc3c(C(C)(C)C)nn(CCCO)c3C(=O)NC2)cc1-c1ccc(F)cc1F	100000 nM	483 nM	120 min	
COc1ccc(C2=Nc3c(C(C)(C)C)nn(CCO)c3C(=O)NC2)cc1-c1cnc(N2CCOCC2)nc1	265 nM	1.4 nM	39 min	
